Assays:
[1] = Lipophilicity, log D by CHI assay at pH 7.4; format: physicochemical; conditions: buffer, read-out: Log D
[2] = Volume of distribution in Han Wistar rat at 1 mg/kg, iv and 2.5 mg/kg, po; format: ADME, organism-based; conditions: in vivo, read-out: Vss
How it was run: (§1)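 Male Han Wistar rats were given an intravenous bolus at a nominal 1 mg/kg, or oral gavage at a nominal 2.5 mg/kg.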

[3] = Plasma clearance in Han Wistar rat at 1 mg/kg, iv and 2.5 mg/kg, po; format: ADME, organism-based; how it was run: as §1
[4] = Half life in Han Wistar rat at 1 mg/kg, iv and 2.5 mg/kg, po; format: ADME, organism-based; conditions: in vivo; how it was run: as §1
[5] = Oral bioavailability in Beagle dog at 1 mg/kg, iv and 1 mg/kg, po; format: ADME, organism-based, Canis lupus familiaris; conditions: in vivo
[6] = Oral bioavailability in Han Wistar rat at 1 mg/kg, iv and 2.5 mg/kg, po; format: ADME, organism-based; conditions: in vivo; how it was run: as §1
[7] = Half life in Beagle dog at 1 mg/kg, iv and 1 mg/kg, po; format: ADME, organism-based, Canis lupus familiaris; conditions: in vivo
[8] = Plasma clearance in Beagle dog at 1 mg/kg, iv and 1 mg/kg, po; format: ADME, organism-based, Canis lupus familiaris
[9] = Volume of distribution in Beagle dog at 1 mg/kg, iv and 1 mg/kg, po; format: ADME, organism-based, Canis lupus familiaris; conditions: in vivo, read-out: Vss

| SMILES | chromatographic logD [1] | Vd [2] [L/kg] | clearance [3] [mL/min/kg] | half-life [4] [min] | bioavailability [5] [%] | bioavailability [6] [%] | half-life [7] [min] | clearance [8] [mL/min/kg] | Vd [9] [L/kg] |
| --- | --- | --- | --- | --- | --- | --- | --- | --- | --- |
| C[C@@H](C(=O)N1CC2CCC1CC2)N1CC[C@H](NS(=O)(=O)c2ccc3cc(Cl)ccc3c2)C1=O | 2.94 |  |  |  |  |  |  |  |  |
| C[C@@H](C(=O)N1CCOCC1)N1CC[C@H](N(C)S(=O)(=O)c2ccc3cc(Cl)ccc3c2)C1=O |  | 0.4 | 15 | 30 |  |  |  |  |  |
| C[C@@H](C(=O)N1CCOCC1)N1CC[C@H](N(CC(=O)O)S(=O)(=O)c2ccc3cc(Cl)ccc3c2)C1=O |  | 0.3 | 37 | 12 |  |  |  |  |  |
| C[C@@H](C(=O)N1CC2CNCC(C2)C1)N1CC[C@H](NS(=O)(=O)c2ccc3cc(Cl)ccc3c2)C1=O | 1.47 |  |  |  |  |  |  |  |  |
| C[C@@H](C(=O)N1CCOCC1)N1CC[C@H](N(CC(N)=O)S(=O)(=O)c2ccc3cc(Cl)ccc3c2)C1=O |  | 0.5 | 24 | 18 |  |  |  |  |  |
| C[C@@H](C(=O)N1CCOCC1)N1CC[C@H](NS(=O)(=O)c2ccc3cc(Cl)ccc3c2)C1=O | 2.2 | 0.6 | 13 | 54 | 100 | 85 | 126 | 2.7 | 0.44 |
| CCC(=O)CN([C@H]1CCN([C@@H](C)C(=O)N2CCOCC2)C1=O)S(=O)(=O)c1ccc2cc(Cl)ccc2c1 |  | 1.1 | 37 | 30 |  |  |  |  |  |
